{
  "source": "ChEMBL document CHEMBL3593178",
  "about": "“Synthesis and evaluation of hedgehog signaling inhibitor with novel core system” (Bioorg Med Chem, 2015)",
  "key": {"[1]": {"assay": "In vivo inhibition of Gli1 mRNA expression in mouse bearing human PAN-04 cells assessed as expression level at 25 mg/kg, po bid after 24 hrs by qPCR analysis relative to control", "format": "functional", "procedure,_shortened": "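Nude mice bearing human primary pancreatic tumor PAN-04 given compound orally twice daily at 25 mg/kg; tumors excised 24 h after first dose, stored in RNAlater; mouse stromal Gli1 mRNA quantified with mouse Gli1 and mouse GAPDH probe sets; expressed relative to controls.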"}, "[2]": {"assay": "Inhibition of hedgehog signaling pathway in mouse NIH/3T3 cells after 48 hrs by Gli-luciferase reporter gene assay", "format": "cell-based", "conditions": "NIH3T3, 48 h", "procedure,_shortened": "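NIH3T3 cells stably carrying Gli-luciferase reporter, kept in DMEM/10% FBS with 500 µg/mL G418, seeded at 7.5 × 10³ cells/well on collagen-coated plates overnight at 37 °C, 5% CO2; then recombinant mouse Shh-N plus compound (final 0.03–1000 nM, 5.8% FBS), n = 4 wells, 48 h; luciferase read with Bright-Glo; 0.1% DMSO ± 1 µg/mL Shh-N as controls; IC50 mean of four.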"}, "[3]": {"assay": "AUC (0 to 8 hrs) in non-fasted mouse at 10 mg/kg, po cassette dosing by LC/MS/MS analysis", "format": "ADME, organism-based", "set-up": "dose 10 mg/kg, time < 8 hr, route oral", "conditions": "in vivo", "procedure,_shortened": "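Single 10 mg/kg oral cassette dose to nonfasted mice; blood sampled, plasma separated by centrifugation, deproteinized with MeCN containing internal standard, supernatant diluted in 10 mmol/L HCOONH4/0.2% formic acid–MeCN with 0.2% formic acid (9:1), recentrifuged, concentrations quantified by LC/MS/MS; AUC from 0 to 8 h.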"}},
  "data": [
    {"smiles": "CCc1nc2c(nc1NC(=O)c1ccccc1)c(OCC(F)(F)F)c(C(=O)NC1CCN(C(=O)CO)CC1)n2C", "values": [
      {"measurement": "Gli1 mRNA expression relative to control", "setting": "[1]", "result": 57, "unit": "%"},
      {"measurement": "IC50", "setting": "[2]", "result": 3.1, "unit": "nM"},
      {"measurement": "AUC(0-t) at 8 h", "setting": "[3]", "result": 0.925, "unit": "µg·h/mL"}
    ]},
    {"smiles": "CCc1cc2c(nc1NC(=O)c1ccccc1)c(OCC(F)(F)F)c(C(=O)NC1CCN(C(=O)CO)CC1)n2C", "values": [
      {"measurement": "Gli1 mRNA expression relative to control", "setting": "[1]", "result": 87, "unit": "%"},
      {"measurement": "IC50", "setting": "[2]", "result": 3.9, "unit": "nM"},
      {"measurement": "AUC(0-t) at 8 h", "setting": "[3]", "result": 0.984, "unit": "µg·h/mL"}
    ]},
    {"smiles": "CCc1cc2c(cc1NC(=O)c1ccccc1)c(OCC(F)(F)F)c(C(=O)NC1CCN(C(=O)CO)CC1)n2C", "values": [
      {"measurement": "Gli1 mRNA expression relative to control", "setting": "[1]", "result": 50, "unit": "%"},
      {"measurement": "IC50", "setting": "[2]", "result": 2.6, "unit": "nM"},
      {"measurement": "AUC(0-t) at 8 h", "setting": "[3]", "result": 1.27, "unit": "µg·h/mL"}
    ]},
    {"smiles": "CCc1nc2c(cc1NC(=O)c1ccccc1)c(OCC(F)(F)F)c(C(=O)NC1CCN(C(=O)CO)CC1)n2C", "values": [
      {"measurement": "Gli1 mRNA expression relative to control", "setting": "[1]", "result": 24, "unit": "%"},
      {"measurement": "IC50", "setting": "[2]", "result": 3.6, "unit": "nM"},
      {"measurement": "AUC(0-t) at 8 h", "setting": "[3]", "result": 10.8, "unit": "µg·h/mL"}
    ]},
    {"smiles": "CCc1nc2c(cc1CC(=O)c1ccccc1)c(OCC(F)(F)F)c(C(=O)NC1CCN(C(=O)CO)CC1)n2C", "values": [
      {"measurement": "IC50", "setting": "[2]", "result": 46, "unit": "nM"}
    ]},
    {"smiles": "CCc1nc2c(c(OCC(F)(F)F)c(C(=O)NC3CCN(C(=O)CO)CC3)n2C)c(=O)n1CC(=O)c1ccccc1", "values": [
      {"measurement": "IC50", "setting": "[2]", "result": 6.2, "unit": "nM"}
    ]},
    {"smiles": "CCc1cc2c(c(OCC(F)(F)F)c(C(=O)NC3CCN(C(=O)CO)CC3)n2C)c(=O)n1CC(=O)c1ccccc1", "note": "[TAK-441]", "values": [
      {"measurement": "Gli1 mRNA expression relative to control", "setting": "[1]", "result": 4, "unit": "%"},
      {"measurement": "IC50", "setting": "[2]", "result": 4.4, "unit": "nM"},
      {"measurement": "AUC(0-t) at 8 h", "setting": "[3]", "result": 28.3, "unit": "µg·h/mL"}
    ]}
  ]
}
